In ChEMBL document CHEMBL3421623 (J Med Chem, 2015):

Legend:
[1] = target: T1, Estrogen receptor beta (Homo sapiens, UniProt Q92731); experiment: Displacement of fluorescein-labeled ES2 from human recombinant ERbeta receptor after 2 hrs by fluorescence polarization assay
Procedure, shortened: (§1)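 Fluorescence polarization competition. Compound in methanol or DMSO mixed with ES2 screening buffer (100 mM potassium phosphate, 100 μg/mL BGG, 0.02% NaN₃). Preformed complex added to final 9 nM ES2 with 30 nM ER-α or 20 nM ER-β. Polarization expressed as % of vehicle control; EC50 from one-site competition fit.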

[2] = target: T2, Aromatase (Homo sapiens, UniProt P11511); experiment: Inhibition of human recombinant aromatase using 7-methoxy-trifluoromethylcoumarin as substrate assessed as formation of fluorescent metabolite after 30 mins by fluorescence assay
T2 sequence (P11511 whole entry): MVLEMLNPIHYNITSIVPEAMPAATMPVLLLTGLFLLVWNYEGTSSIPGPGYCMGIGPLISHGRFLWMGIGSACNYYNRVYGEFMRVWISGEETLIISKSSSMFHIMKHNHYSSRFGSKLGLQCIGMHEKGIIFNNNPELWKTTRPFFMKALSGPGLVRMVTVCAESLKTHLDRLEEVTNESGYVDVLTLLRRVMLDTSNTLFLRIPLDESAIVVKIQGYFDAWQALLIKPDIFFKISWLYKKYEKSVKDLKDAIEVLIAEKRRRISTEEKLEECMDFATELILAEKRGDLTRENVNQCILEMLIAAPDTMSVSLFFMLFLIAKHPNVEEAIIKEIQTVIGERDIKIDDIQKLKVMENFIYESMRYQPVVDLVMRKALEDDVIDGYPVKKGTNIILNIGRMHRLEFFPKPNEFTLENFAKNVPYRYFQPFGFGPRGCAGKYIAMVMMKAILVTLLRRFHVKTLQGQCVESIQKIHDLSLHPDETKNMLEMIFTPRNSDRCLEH
Procedure, shortened: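 Recombinant human CYP19 with MFC substrate, converted to fluorescent HFC, in 0.1 M potassium phosphate pH 7.4. NADPH-regenerating mix (NADP⁺, MgCl₂, glucose-6-phosphate, G6PDH); compound prewarmed 10 min at 37 °C, then 30 min reaction stopped with Tris base in acetonitrile. Activity as % of vehicle control; IC50 from one-site competition fit; Ki from Lineweaver–Burk data by nonlinear regression.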

[3] = target: T3, Estrogen receptor (Homo sapiens, UniProt P03372); experiment: Displacement of fluorescein-labeled ES2 from human recombinant ERalpha receptor after 2 hrs by fluorescence polarization assay; procedure, shortened: as §1
T3 sequence (P03372 whole entry): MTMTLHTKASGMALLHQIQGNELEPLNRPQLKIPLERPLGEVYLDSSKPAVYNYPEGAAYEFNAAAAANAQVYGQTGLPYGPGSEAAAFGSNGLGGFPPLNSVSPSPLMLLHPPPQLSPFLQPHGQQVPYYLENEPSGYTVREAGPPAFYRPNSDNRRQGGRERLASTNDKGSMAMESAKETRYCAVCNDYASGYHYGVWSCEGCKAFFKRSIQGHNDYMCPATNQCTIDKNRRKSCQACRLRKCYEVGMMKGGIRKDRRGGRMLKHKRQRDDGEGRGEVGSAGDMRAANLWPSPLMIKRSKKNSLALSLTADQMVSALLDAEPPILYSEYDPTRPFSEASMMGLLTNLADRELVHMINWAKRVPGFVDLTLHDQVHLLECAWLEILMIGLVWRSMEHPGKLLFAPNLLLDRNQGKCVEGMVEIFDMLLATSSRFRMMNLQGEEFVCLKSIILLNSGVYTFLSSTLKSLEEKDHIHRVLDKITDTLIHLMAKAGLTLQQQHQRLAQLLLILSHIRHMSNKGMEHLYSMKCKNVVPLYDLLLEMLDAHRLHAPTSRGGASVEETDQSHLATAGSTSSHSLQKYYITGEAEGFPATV

[4] = target: T4, Estrogen receptor (Homo sapiens) (UniProt P03372); experiment: Antiestrogenic effect at estrogen receptor in human MCF7 cells assessed as inhibition of E2-induced progesterone receptor mRNA expression at 1000 nM after 24 hrs by real time quantitative PCR; format: cell-based; parameters: scale not given: the % may be the effect or the level left
T4 sequence (whole entry): T3 sequence (P03372 whole entry)
Procedure, shortened: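 MCF-7 cells (10⁵/well) grown in MEM + 10% FBS at 37 °C, 5% CO₂, then preconditioned 72 h in charcoal-stripped FBS. Treated 24 h with 1 μM compound or vehicle (0.1% methanol) plus 10 nM E2 in MEM/10% charcoal-stripped FBS. PGR mRNA extracted after genomic DNA removal and quantified by qPCR (40 cycles, Ct). Reported as % of E2-alone expression (100%); 1 μM endoxifen as positive control.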

[5] = target: T4, Estrogen receptor (Homo sapiens); experiment: Displacement of fluorescein-labeled ES2 from human recombinant ERalpha receptor at 100000 nM after 2 hrs by fluorescence polarization assay
Procedure, shortened: (§2)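 Same ES2 fluorescence polarization setup: 9 nM ES2 with 30 nM ER-α or 20 nM ER-β, in phosphate/BGG buffer, 2 h in the dark. Each compound tested at a single 100000 nM and reported as percent ER competition versus vehicle control. Compounds were E/Z isomer mixtures (mostly 1:1). Mean of at least three experiments.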

[6] = target: T1, Estrogen receptor beta; experiment: Displacement of fluorescein-labeled ES2 from human recombinant ERbeta receptor at 100000 nM after 2 hrs by fluorescence polarization assay; procedure, shortened: as §2

T1 sequence (Q92731 whole entry): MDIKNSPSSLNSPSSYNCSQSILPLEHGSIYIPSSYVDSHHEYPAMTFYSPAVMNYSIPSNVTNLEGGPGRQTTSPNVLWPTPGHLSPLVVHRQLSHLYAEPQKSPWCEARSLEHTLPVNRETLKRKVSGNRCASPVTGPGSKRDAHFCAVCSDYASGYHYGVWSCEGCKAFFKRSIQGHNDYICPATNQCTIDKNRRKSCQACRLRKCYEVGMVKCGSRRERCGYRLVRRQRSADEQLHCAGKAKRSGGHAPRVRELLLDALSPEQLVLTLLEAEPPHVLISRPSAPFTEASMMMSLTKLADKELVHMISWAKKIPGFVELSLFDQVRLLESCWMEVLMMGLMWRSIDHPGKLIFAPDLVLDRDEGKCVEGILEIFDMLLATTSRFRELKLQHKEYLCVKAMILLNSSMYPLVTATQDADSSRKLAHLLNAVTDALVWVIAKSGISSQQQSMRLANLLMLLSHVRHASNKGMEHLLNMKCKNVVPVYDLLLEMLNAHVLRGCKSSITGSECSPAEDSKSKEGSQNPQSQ

| Structure (SMILES) | EC50 [1] | IC50 [2] | EC50 [3] | Activity [4] | Activity [5] | Activity [6] | inhibition (INH) ([2]; human, 0.5 h) |
| --- | --- | --- | --- | --- | --- | --- | --- |
| CCC(CC)=C(c1ccc(O)cc1)c1ccc(OCCN)cc1 | 202 nM | 1320 nM | 277 nM | – | – | – | – |
| NCCOc1ccc(C(=C(c2ccccc2)c2ccccc2)c2ccc(O)cc2)cc1 | 478 nM | 1930 nM | 653 nM | – | – | – | – |
| CC/C(=C(/c1ccc(O)cc1)c1ccc(OCCN)cc1)c1ccc(F)cc1 (mixture of isomers) | 49.2 nM | 1020 nM | 87.8 nM | 42% | – | – | – |
| CC/C(=C(/c1ccccc1)c1ccc(OCCN)cc1)c1ccccc1 (mixture of isomers) | – | 913 nM | – | – | 0% | 0% | – |
| NCCOc1ccc(/C(=C/c2ccccc2)c2ccc(O)cc2)cc1 (mixture of isomers) | 19.5 nM | 6290 nM | 1050 nM | – | – | – | – |
| CC/C(=C(/c1ccc(O)cc1)c1ccc(OCCO)cc1)c1ccccc1 (mixture of isomers) | – | 30500 nM | – | – | 62% | 56% | – |
| CC/C(=C(/c1ccc(O)cc1)c1ccc(OCC(=O)O)cc1)c1ccccc1 (mixture of isomers) | – | 3680 nM | – | – | 55% | 57% | – |
| CC/C(=C(/c1ccc(O)cc1)c1ccc(OCCBr)cc1)c1ccccc1 (mixture of isomers) | – | – | – | – | 60% | 60% | 20% |
| CC/C(=C(/c1ccc(O)cc1)c1ccc(OCCCN)cc1)c1ccccc1 (mixture of isomers) | 21.3 nM | 1240 nM | 21.3 nM | 33% | – | – | – |
| CC/C(=C(/c1ccc(O)cc1)c1ccc(CCCN)cc1)c1ccccc1 (mixture of isomers) | 13.3 nM | 7340 nM | 27.1 nM | 16% | – | – | – |

Second part, the molecule after the results:

| EC50 [1] | IC50 [2] | EC50 [3] | Activity [4] | Activity [5] | Activity [6] | inhibition (INH) ([2]; human, 0.5 h) | Structure (SMILES) |
| --- | --- | --- | --- | --- | --- | --- | --- |
| 47.7 nM | 715 nM | 56.5 nM | 47% | – | – | – | NCCOc1ccc(/C(=C(/Cn2cnnc2)c2ccccc2)c2ccc(O)cc2)cc1 |
| 57.5 nM | 699 nM | 176 nM | 44% | – | – | – | NCCOc1ccc(/C(=C(\Cn2cnnc2)c2ccccc2)c2ccc(O)cc2)cc1 |
| 182 nM | 53.1 nM | 274 nM | – | – | – | – | CC/C(=C(/c1ccc(N)cc1)c1ccc(OCCN)cc1)c1ccccc1 (mixture of isomers) |
| 49.9 nM | 48.1 nM | 144 nM | – | – | – | – | CC/C(=C(/c1ccc(N)cc1)c1ccc(OCCN)cc1)c1ccc(O)cc1 (mixture of isomers) |
| 27.8 nM | 337 nM | 675 nM | – | – | – | – | C/C(=C(/c1ccc(O)cc1)c1ccc(OCCN)cc1)c1ccccc1 (mixture of isomers) |
| 52 nM | 143 nM | 265 nM | – | – | – | – | NCCOc1ccc(/C(=C(\CCCl)c2ccccc2)c2ccc(O)cc2)cc1 (mixture of isomers) |
| 36.5 nM | 261 nM | 384 nM | – | – | – | – | CCC/C(=C(/c1ccc(O)cc1)c1ccc(OCCN)cc1)c1ccccc1 (mixture of isomers) |
| – | 328 nM | – | – | 54% | 68% | – | CC(C)/C(=C(/c1ccc(O)cc1)c1ccc(OCCN)cc1)c1ccccc1 (mixture of isomers) |
| – | 48.9 nM | – | – | 48% | 64% | – | N#CC/C(=C(/c1ccc(O)cc1)c1ccc(OCCN)cc1)c1ccccc1 (mixture of isomers) |
| – | 16.9 nM | – | – | 59% | 74% | – | NCCOc1ccc(/C(=C(\Cn2ccnc2)c2ccccc2)c2ccc(O)cc2)cc1 (mixture of isomers) |
| 519 nM | 174 nM | 290 nM | 47% | – | – | – | NCCOc1ccc(/C(=C(\Cn2cncn2)c2ccccc2)c2ccc(O)cc2)cc1 (mixture of isomers) |
| 1350 nM | 493 nM | 3180 nM | – | – | – | – | NCCOc1ccc(/C(=C2\CCc3ccccc32)c2ccc(O)cc2)cc1 (mixture of isomers) |
| 293 nM | 491 nM | 1920 nM | 6% | – | – | – | CC/C(=C(/c1ccc(O)cc1)c1ccc(CCCN)cc1)c1ccc(O)cc1 (mixture of isomers) |
